According to ChEMBL document CHEMBL4251712, “Mbandakamine-Type Naphthylisoquinoline Dimers and Related Alkaloids from the Central African Liana Ancistrocladus ealaensis with Antiparasitic and Antileukemic Activities” (J Nat Prod, 2018):
The source made the active and inactive calls. No cut-off for these calls is given here.

Assays:
Trypanosoma cruzi = assay: […] activity against Trypanosoma cruzi Tulahuen C4 infected in rat L6 cells after 96 hrs by CPRG/Nonidet reagent based photometric analysis; assay type: functional, organism-based; conditions: for IC50: Tulahuen C4, L6, 96 h
Outline: (§1)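 IC50 values are means of two independent assays, individual values differing by less than a factor of 2.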

[1] = Selectivity index, ratio of IC50 for rat L6 cells to IC50 for chloroquine and pyrimethamine-resistant Plasmodium falciparum K1; assay type: toxicity; conditions: read-out: Ratio IC50
Outline: (§2)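 Selectivity index is the L6-cell IC50 divided by the P. falciparum IC50 for the matching strain (K1 or NF54). Each IC50 is the mean of two independent assays, with individual values differing by a factor of less than 2.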

Plasmodium falciparum [2] = assay: Antiplasmodial activity against chloroquine-sensitive Plasmodium falciparum NF54 assessed as reduction in [3H]-hypoxanthine incorporation pretreated for 48 hrs followed by [3H]-hypoxanthine addition measured after 24 hrs by liquid scintillation counting method; assay type: functional, organism-based
Plasmodium falciparum [3] = assay: Antiplasmodial activity against chloroquine and pyrimethamine-resistant Plasmodium falciparum K1 assessed as reduction in [3H]-hypoxanthine incorporation pretreated for 48 hrs followed by [3H]-hypoxanthine addition measured after 24 hrs by liquid scintillation counting method; assay type: functional, organism-based
Outline: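 IC50 against the K1 strain taken as the mean of two independent assays, with individual values differing by a factor of less than 2.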

Leishmania donovani = assay: […] activity against Leishmania donovani MHOM-ET-67/L82 axenic amastigotes after 72 hrs by Alamar blue assay; assay type: functional, organism-based; conditions: for IC50: MHOM-ET-67/L82, 72 h; outline: as §1
L6 = assay: Cytotoxicity against rat L6 cells after 72 hrs by Alamar blue assay; assay type: cell-based; conditions: L6, 72 h; outline: as §1
[4] = tested on: Trypanosoma brucei rhodesiense; assay: […] activity against Trypanosoma brucei rhodesiense STIB 900 trypomastigote after 72 hrs by Alamar blue assay; assay type: functional, organism-based; conditions: for IC50: STIB 900, 72 h; outline: as §1
[5] = Selectivity index, ratio of IC50 for rat L6 cells to IC50 for chloroquine-sensitive Plasmodium falciparum NF54; assay type: toxicity; conditions: read-out: Ratio IC50; outline: as §2
CCRF-CEM [6] = assay: Antileukemic activity against human CCRF-CEM cells after 24 to 48 hrs by resazurin dye based fluorescence assay; assay type: functional, cell-based
Outline: (§3)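 Leukemia cells treated with compounds across 0.001 to 100 μM, doxorubicin as reference drug; viability read by resazurin assay. Values are means with standard deviation of three independent experiments, each with six parallel measurements.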

[7] = Resistance index, ratio of IC50 for human CEM/ADR5000 cells to IC50 for human CCRF-CEM cells; assay type: functional
Outline: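 Degree of resistance calculated as IC50 for CEM/ADR5000 divided by IC50 for CCRF-CEM; IC50s from resazurin viability assay after treatment at 0.001 to 100 μM, three independent experiments of six parallels each.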

ADR5000 cell line [8] = assay: Antileukemic activity against human CEM/ADR5000 cells after 24 to 48 hrs by resazurin dye based fluorescence assay; assay type: functional, cell-based; outline: as §3
ADR5000 cell line [9] = assay: Antileukemic activity against human CEM/ADR5000 cells assessed as reduction in cell viability at 0.001 to 100 uM after 24 to 48 hrs by resazurin dye based fluorescence assay relative to control
CCRF-CEM [10] = assay: Antileukemic activity against human CCRF-CEM cells assessed as reduction in cell viability at 0.001 to 100 uM after 24 to 48 hrs by resazurin dye based fluorescence assay relative to control
Plasmodium falciparum [11] = assay: Antiplasmodial activity against Plasmodium falciparum NF54; assay type: functional, organism-based; outline: as §1

| SMILES | IC50 (Trypanosoma cruzi) [µM] | selectivity ratio [1] | IC50 (Plasmodium falciparum [2]) [µM] | IC50 (Plasmodium falciparum [3]) [µM] | IC50 (Leishmania donovani) [µM] | IC50 (L6) [µM] | IC50 [4] [µM] | selectivity ratio [5] | Activity (Trypanosoma cruzi) | Activity (Plasmodium falciparum [2]) | Activity (Plasmodium falciparum [3]) | Activity (Leishmania donovani) | Activity [4] | also measured |
| --- | --- | --- | --- | --- | --- | --- | --- | --- | --- | --- | --- | --- | --- | --- |
| COc1cc(C)cc2c(-c3c(O)cc(O)c4c3C[C@@H](C)N[C@H]4C)ccc(O)c12 | 237 | 6.13 | 9.94 | 12.9 | 26.4 | 79.1 | 15.3 | 7.95 | – | – | – | – | – | – |
| COc1cc(O)c(-c2cc(-c3c(C)cc(O)c4c(OC)ccc(-c5c(O)cc(OC)c6c5C[C@@H](C)N[C@@H]6C)c34)c(O)c3c(OC)cc(C)cc23)c2c1[C@H](C)N[C@H](C)C2 | 41.8 | 249 | 0.047 | 0.064 | > 100 | 15.9 | 1.8 | 339 | – | – | – | – | – | IC50 (CCRF-CEM [6]): 1.5 µM; Ratio IC50 [7]: 18.5; IC50 (ADR5000 cell line [8]): 27.7 µM |
| COc1cc(O)c(-c2cc(-c3c(C)cc(O)c4c(OC)ccc(-c5c(O)cc(OC)c6c5C[C@@H](C)N[C@@H]6C)c34)c(O)c3c(OC)cc(C)cc23)c2c1[C@@H](C)N[C@H](C)C2 | – | – | 0.13 | – | – | – | – | – | – | – | – | – | – | IC50 (CCRF-CEM [6]): 7.4 µM; Ratio IC50 [7]: 3.2; IC50 (ADR5000 cell line [8]): 23.9 µM |
| COc1cc(O)c(-c2ccc(OC)c3c(O)cc(C)c(-c4cc(-c5c(O)cc(OC)c6c5C[C@@H](C)N[C@H]6C)c5cc(C)cc(OC)c5c4O)c23)c2c1C(C)=N[C@H](C)C2 | – | 70.4 | 0.337 | 0.126 | > 100 | 8.87 | 4.1 | 26.3 | – | – | – | – | – | IC50 (CCRF-CEM [6]): 2.96 µM; Ratio IC50 [7]: 6.4; IC50 (ADR5000 cell line [8]): 19 µM |
| COc1cc(O)c2c(c1)C[C@H](C)N[C@@H]2C | – | – | – | – | – | – | – | – | inactive | inactive | inactive | inactive | inactive | – |
| COc1cc(OC)c(-c2ccc(O)c3c(OC)cc(C)cc23)c2c1C(C)=N[C@@H](C)C2 | 43.4 | 95.3 | 2.69 | 1.06 | 13.4 | 101 | 1.46 | 37.5 | – | – | – | – | – | Activity (ADR5000 cell line [9]): <20%; Activity (CCRF-CEM [10]): <20% |
| COc1cc(O)c2c(c1)C[C@H](C)N=C2C | – | – | – | – | – | – | – | – | inactive | inactive | inactive | inactive | inactive | – |
| COc1cc(OC)c2c(c1-c1ccc(O)c3c(OC)cc(C)cc13)C[C@H](C)N[C@H]2C [ANCISTROEALAINE B] | 32.5 | 102 | 1.74 | 0.76 | 37.9 | 77.8 | 3.85 | 44.7 | – | – | – | – | – | – |
| COc1cc(C)cc2c(-c3c(O)cc(O)c4c3C[C@@H](C)N[C@@H]4C)ccc(O)c12 [KORUPENSAMINE A] | – | – | – | – | – | – | – | – | – | – | – | – | – | IC50 (Plasmodium falciparum [11]): 0.82 µM |
| COc1cc(O)cc2c1C(C)=N[C@@H](C)C2 | – | – | – | – | – | – | – | – | inactive | inactive | inactive | inactive | inactive | – |
| O=C(Cn1ccnc1[N+](=O)[O-])NCc1ccccc1 [BENZNIDAZOLE] | 3.56 | – | – | – | – | – | – | – | – | – | – | – | – | – |
| COc1cc(O)c2c(c1)C[C@H](C)N[C@H]2C | – | – | – | – | – | – | – | – | inactive | inactive | inactive | inactive | inactive | – |
| COc1cc([C@@H]2c3cc4c(cc3[C@H](O)[C@H]3COC(=O)[C@H]23)OCO4)cc(OC)c1OC [PODOFILOX] | – | – | – | – | – | 0.041 | – | – | – | – | – | – | – | – |
